MrgX1 PAM: allosterically activates human MrgX1 receptor signaling; B-score at 10 µM; 310,000 compounds, 0.63% hits; MrgX1-HEK293, Fluo-4 calcium flux, FDSS; stronger effect = higher value; Q96LB2;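 active = plate-corrected calcium response at least 3 library SD above typical, normal starting fluorescence, not activating the receptor alone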;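 note: compound read alongside a low EC10 to EC30 dose of BAM8-22 agonist; peak minus trough fluorescence over baseline measured at the second addition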
Target sequence (Q96LB2 whole entry, looked up): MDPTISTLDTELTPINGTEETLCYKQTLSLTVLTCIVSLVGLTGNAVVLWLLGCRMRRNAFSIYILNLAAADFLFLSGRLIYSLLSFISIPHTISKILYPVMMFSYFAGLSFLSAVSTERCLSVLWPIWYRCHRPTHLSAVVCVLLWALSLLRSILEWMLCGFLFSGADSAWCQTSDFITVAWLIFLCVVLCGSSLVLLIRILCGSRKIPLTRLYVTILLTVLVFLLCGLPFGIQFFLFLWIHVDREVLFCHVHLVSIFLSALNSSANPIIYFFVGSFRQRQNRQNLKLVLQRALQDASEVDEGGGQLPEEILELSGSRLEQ
RGS4 pot: RGS4 potentiation or activation; HEK293 M3R/inducible RGS4, carbachol calcium flux Fluo4; stronger effect = lower value; B-score at 10 µM; 310,000 compounds, 0.92% hits; AID 463111;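 active = B-score of the integrated calcium signal more than 4 SD below the library mean, with starting fluorescence not abnormally high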;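 note: negative B-score means reduced calcium response which marks RGS4 activation or potentiation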
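Material: Inducible-RGS4 HEK293 cells carrying M3 receptor; also added: carbachol at ECmax as muscarinic agonist stimulus; incubation: compound preincubation 20 min at room temperature before agonist; signal: Fluo4-AM (2 µM) calcium-flux fluorescence, kinetic read; measure: integrated calcium ratio converted to B score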
RGS4 inh: inhibitors of human RGS4 | HEK293 M3R/RGS4 inducible, Fluo-4 calcium flux; stronger effect = higher value; triggered by carbachol at its EC20 | B-score at 10 µM | 310,000 compounds, 0.45% hits | P49798;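 active = B-score, a plate-corrected calcium signal, over three deviations above library mean, with baseline fluorescence within five deviations of library mean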;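 note: RGS4 expression induced by doxycycline in cells with stable M3 receptor; B-score is computed from the integrated fluorescence ratio over baseline after carbachol; higher B-score means a larger calcium signal and so more RGS4 inhibition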
Target sequence (P49798 whole entry, looked up): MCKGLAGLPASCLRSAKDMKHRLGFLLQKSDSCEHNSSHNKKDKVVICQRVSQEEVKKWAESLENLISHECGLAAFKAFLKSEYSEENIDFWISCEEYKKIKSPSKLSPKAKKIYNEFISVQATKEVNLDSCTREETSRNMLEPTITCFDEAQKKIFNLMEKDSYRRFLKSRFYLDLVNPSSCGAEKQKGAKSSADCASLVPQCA
MrgX1 ag: activates human MrgX1 receptor signaling; B-score at 10 µM; 310,000 compounds, 0.44% hits; MrgX1-HEK293 cells, Fluo-4 calcium fluorescence, agonist mode; stronger effect = higher value;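 active = calcium response B-score plate-corrected fluorescence ratio at least 3 library SD, with starting fluorescence B-score inside 5 SD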
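Material – MrgX1-expressing HEK293 cells · Input – 15,000 cells seeded per well · Dosing – compound as first of three additions · Times – overnight seeding, then 1 h dark dye loading · Measured by – kinetic Fluo-4 NW fluorescence of intracellular calcium · Read-out – B-scored fluorescence response ratio · Benchmarks – positive and negative control wells on each plate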
MrgX1 antag: blocks BAM8-22 activation of human MrgX1 receptor | MRGX1-HEK293 calcium flux, Fluo-4, BAM8-22 antagonism; stronger effect = lower value | B-score at 10 µM | 310,000 compounds, 1.3% hits | AID 588676;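 active = calcium-response B-score plate-corrected more than 3 library SD below zero, starting fluorescence within 5 deviations, no agonist response on first addition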;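 note: peak minus trough fluorescence over baseline after final BAM8-22 challenge near maximal dose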
Numbers stand for hits. Shown are actives, neighbours in structure and some others; about 3.5% of the full set was active somewhere.

How did O=C(Oc1ccc(/C=N/O)cc1)c1ccccc1Cl do in these assays?
MrgX1 PAM: 16; RGS4 pot: inactive; RGS4 inh: inactive; MrgX1 ag: inactive; MrgX1 antag: inactive

Results for COc1ccc(N/C=C2\C(=O)CCc3c2oc2cc(Cl)c(O)c(Cl)c32)cc1 ?
MrgX1 PAM: inactive; RGS4 pot: inactive; RGS4 inh: inactive; MrgX1 ag: inactive; MrgX1 antag: -5

How did CC1=[N+](C)N(c2ccccc2)C(=O)C1N=C/C=C/c1ccccc1 (centres undefined) do in these assays?
MrgX1 PAM: inactive; RGS4 pot: -7.5; RGS4 inh: inactive; MrgX1 ag: inactive; MrgX1 antag: inactive

Results for CN(CCCC1CCCC1)C(=O)c1cc(COc2ccc(F)cc2F)on1 ?
MrgX1 PAM: inactive; RGS4 pot: inactive; RGS4 inh: inactive; MrgX1 ag: inactive; MrgX1 antag: inactive

What do the screens show for `COc1ccc(N(C)C(=O)c2ccc3c(Cl)c4c(nc3c2)CCCC4)c(OC)c1`?
MrgX1 PAM: inactive; RGS4 pot: -7.08; RGS4 inh: inactive; MrgX1 ag: inactive; MrgX1 antag: inactive

What do the screens show for `Cc1ccc(NC(=O)c2cccnc2)cc1S(=O)(=O)N(C)C`?
MrgX1 PAM: inactive; RGS4 pot: inactive; RGS4 inh: inactive; MrgX1 ag: inactive; MrgX1 antag: inactive

What do the screens show for `CC(CCc1ccccc1)NS(=O)(=O)c1ccccc1` (centres undefined)?
MrgX1 PAM: inactive; RGS4 pot: inactive; RGS4 inh: inactive; MrgX1 ag: inactive; MrgX1 antag: inactive

How did Cc1ccc(S(=O)(=O)/N=c2\ccc(Cl)cn2C(F)F)cc1 do in these assays?
MrgX1 PAM: inactive; RGS4 pot: inactive; RGS4 inh: inactive; MrgX1 ag: inactive; MrgX1 antag: inactive

How did COc1ccc(S(=O)(=O)N(CC(=O)NCC2CCCO2)c2ccc(F)cc2)cc1OC (centres undefined) do in these assays?
MrgX1 PAM: inactive; RGS4 pot: inactive; RGS4 inh: inactive; MrgX1 ag: inactive; MrgX1 antag: inactive

Results for O=C(NCCCN1CCCC1=O)c1c(O)nc2sccn2c1=O ?
MrgX1 PAM: inactive; RGS4 pot: inactive; RGS4 inh: inactive; MrgX1 ag: inactive; MrgX1 antag: inactive

How did COc1ccc(CC2=CC(=O)c3ccccc3C2=O)cc1 do in these assays?
MrgX1 PAM: inactive; RGS4 pot: inactive; RGS4 inh: 6.2; MrgX1 ag: inactive; MrgX1 antag: inactive

How did O=C(Nc1cccc(Cl)c1)c1cccnn1 do in these assays?
MrgX1 PAM: inactive; RGS4 pot: inactive; RGS4 inh: inactive; MrgX1 ag: inactive; MrgX1 antag: inactive

What do the screens show for `O=C(C1CCC1)N1CCc2cc(S(=O)(=O)NC3CCCC3)ccc21`?
MrgX1 PAM: inactive; RGS4 pot: inactive; RGS4 inh: inactive; MrgX1 ag: inactive; MrgX1 antag: inactive

What do the screens show for `Cc1ccc(N=C2NC(=O)/C(=C/c3cn(C)c4ccccc34)S2)cc1C`?
MrgX1 PAM: inactive; MrgX1 ag: inactive; MrgX1 antag: -4.8

What do the screens show for `O=S(=O)(/C=C/c1ccccc1)N1CCN(Cc2ccccc2)CC1`?
MrgX1 PAM: inactive; RGS4 pot: inactive; RGS4 inh: inactive; MrgX1 ag: inactive; MrgX1 antag: inactive

Results for COc1ccc(-c2csc(NC(=O)CN3C(=O)C4CC=CCC4C3=O)n2)cc1OC (centres undefined) ?
MrgX1 PAM: inactive; RGS4 pot: inactive; RGS4 inh: inactive; MrgX1 ag: 48; MrgX1 antag: inactive

How did COC(=O)c1sc(NC(=S)NNC(=O)c2c(Br)c(C)nn2C)c(C(=O)OC)c1C do in these assays?
MrgX1 PAM: inactive; RGS4 pot: inactive; RGS4 inh: inactive; MrgX1 ag: inactive; MrgX1 antag: -5.1

What do the screens show for `COc1ccc(NC2=C(NCCO)C(=O)c3ccccc3C2=O)cc1`?
MrgX1 PAM: inactive; RGS4 pot: inactive; RGS4 inh: inactive; MrgX1 ag: inactive; MrgX1 antag: inactive

Results for CC1(OC(=O)c2ccco2)C(=O)C=C2C=C(C3CC3)OC=C2C1=O (centres undefined) ?
MrgX1 PAM: inactive; RGS4 pot: inactive; RGS4 inh: inactive; MrgX1 ag: inactive; MrgX1 antag: -5

Results for CCOc1ccc(CC(=O)Nc2c3c(nn2C(C)(C)C)CS(=O)(=O)C3)cc1 ?
MrgX1 PAM: inactive; RGS4 pot: inactive; RGS4 inh: inactive; MrgX1 ag: inactive; MrgX1 antag: inactive

How did S=C(NCc1cccnc1)Nc1cccc(Cl)c1 do in these assays?
MrgX1 PAM: inactive; RGS4 pot: inactive; RGS4 inh: inactive; MrgX1 ag: inactive; MrgX1 antag: inactive

How did COc1cccc(CN(C)C(=O)CCNC(=O)c2ccc(Br)cc2)c1 do in these assays?
MrgX1 PAM: inactive; RGS4 pot: inactive; RGS4 inh: inactive; MrgX1 ag: inactive; MrgX1 antag: inactive

How did CC(C)c1ccc(N2C(=O)CC(Sc3ncn[nH]3)C2=O)cc1 (centres undefined) do in these assays?
MrgX1 PAM: inactive; RGS4 pot: inactive; RGS4 inh: inactive; MrgX1 ag: inactive; MrgX1 antag: inactive

How did NNc1ccc(Cc2ccc(Cl)cc2Cl)nn1 do in these assays?
MrgX1 PAM: inactive; RGS4 pot: inactive; RGS4 inh: inactive; MrgX1 ag: inactive; MrgX1 antag: inactive

What do the screens show for `CC1(c2ccc(OC(F)F)cc2)NC(=O)N(CC(=O)Nc2cccc(F)c2)C1=O` (centres undefined)?
MrgX1 PAM: inactive; RGS4 pot: inactive; RGS4 inh: inactive; MrgX1 ag: inactive; MrgX1 antag: -6.15

How did O=C(O)c1c2c(nc3ccccc13)/C(=C/c1cccc([N+](=O)[O-])c1)CCC2 do in these assays?
MrgX1 PAM: 18; RGS4 pot: inactive; RGS4 inh: inactive; MrgX1 ag: inactive; MrgX1 antag: inactive

What do the screens show for `O=C(/C(N=Nc1cccc(C(F)(F)F)c1)=C(/O)c1cccs1)C(F)(F)F`?
MrgX1 PAM: inactive; RGS4 pot: -9.18; RGS4 inh: inactive; MrgX1 ag: inactive; MrgX1 antag: inactive

Results for Cc1cc(C(=O)CSc2nnc(-c3ccccc3F)o2)c(C)n1Cc1cccs1 ?
MrgX1 PAM: inactive; RGS4 pot: inactive; RGS4 inh: inactive; MrgX1 ag: inactive; MrgX1 antag: -6

How did CCOC(=O)C1=C(c2ccccc2)NC(N)=NC1c1ccc(OCc2ccc(C(=O)OC)cc2)cc1 (centres undefined) do in these assays?
MrgX1 PAM: inactive; RGS4 pot: -6.98; RGS4 inh: inactive; MrgX1 ag: inactive; MrgX1 antag: inactive

Results for COc1cc(/C=C2\SC(=O)N(CC(=O)Nc3ccccc3F)C2=O)cc(Cl)c1O ?
MrgX1 PAM: inactive; RGS4 pot: inactive; RGS4 inh: inactive; MrgX1 ag: inactive; MrgX1 antag: -6.22
